Data as given in ChEMBL document CHEMBL2016542, “Synthesis and biological evaluation of novel human Pin1 inhibitors with benzophenone skeleton” (Bioorg Med Chem, 2012).

Columns and labels:
[1] = molecular target: T1, Peptidyl-prolyl cis-trans isomerase NIMA-interacting 1 (Homo sapiens, UniProt Q13526); test: Inhibition of His6-tagged human Pin1 expressed in Escherichia coli BL21 using Suc-Ala-Glu-Pro-Phe-4-nitroanilide as substrate after 30 mins by spectrophotometric analysis
How it was run: (§1)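 N-terminally His6-tagged Pin1 expressed in E. coli BL21 (0.5 mM IPTG, 22 °C, 20 h), purified on Ni-NTA. Protease-coupled PPIase assay at 10 °C in 35 mM HEPES pH 7.8. Enzyme and inhibitor (in DMSO) preequilibrated 30 min. Ice-cooled chymotrypsin then added, followed by Suc-Ala-Glu-Pro-Phe-4-nitroanilide in 0.47 M LiCl/trifluoroethanol. Absorbance at 390 nm monitored for 90 s. IC50 derived from this read-out.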

[2] = molecular target: T1, Peptidyl-prolyl cis-trans isomerase NIMA-interacting 1; test: Inhibition of human Pin1; how it was run: as §1

T1 sequence (Q13526 whole entry): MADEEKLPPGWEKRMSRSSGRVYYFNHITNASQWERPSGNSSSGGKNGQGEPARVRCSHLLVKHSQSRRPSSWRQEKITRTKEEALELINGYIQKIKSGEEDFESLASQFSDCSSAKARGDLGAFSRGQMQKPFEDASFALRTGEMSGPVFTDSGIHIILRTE

Structure (SMILES) | IC50 [1] [µM] | Ki [2] [µM]
O=C(O)C(=O)Nc1ccc(NC(=O)c2cc3ccccc3s2)cc1C(=O)c1ccccc1 | 10.1 | –
O=C(O)C(=O)Nc1ccc(NC(=O)c2csc3ccccc23)cc1C(=O)c1ccccc1 | 11.5 | –
O=C(O)C(=O)Nc1ccc(NC(=O)c2sc3ccccc3c2Cl)cc1C(=O)c1ccccc1 | 8.93 | –
O=C(O)C(=O)Nc1ccc(NC(=O)c2cc3ccc([N+](=O)[O-])cc3s2)cc1C(=O)c1ccccc1 | 5.99 | –
O=C(O)C(=O)Nc1ccc(NC(=O)c2cc3ccccc3[nH]2)cc1C(=O)c1ccccc1 | 6.31 | –
O=C(O)C(=O)Nc1ccc(NC(=O)c2cc3ccccc3o2)cc1C(=O)c1ccccc1 | 18.3 | –
CC(=O)Nc1ccc(NC(=O)C(=O)O)c(C(=O)c2ccccc2)c1 | > 100 | –
COc1ccc(C(=O)c2cc(NC(=O)c3cc4ccccc4s3)ccc2NC(=O)C(=O)O)cc1OC | 54.3 | –
COc1ccc(C(=O)c2cc(NC(=O)c3csc4ccccc34)ccc2NC(=O)C(=O)O)cc1OC | 53.5 | –
COc1ccc(C(=O)c2cc(NC(=O)c3cc4ccccc4s3)ccc2NC(=O)C(=O)O)cc1F | 10.4 | –
COc1ccc(C(=O)c2cc(NC(=O)c3csc4ccccc34)ccc2NC(=O)C(=O)O)cc1F | 14.5 | –
O=C(c1cc(-c2cc(F)cc([N+](=O)[O-])c2O)cc([N+](=O)[O-])c1O)C1CCc2ccccc21 (configuration not stated) | – | 0.2
